{"source": "ChEMBL document CHEMBL1122270", "about": "“N-(4-substituted-thiazolyl)oxamic acid derivatives, a new series of potent, orally active antiallergy agents” (1983)", "format_in_all_cases": "functional", "key": {"[1]": {"system": "Rattus norvegicus", "experiment": "Antiallergic activity by rat passive cutaneous anaphylaxis (PCA) assay when administered iv.;value ranges between (0.06-0.4)", "outline": "(§1)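 Male rats sensitized by id injection of diluted rat anti-ovalbumin reaginic serum (0.1 mL each side of shaved back). 24 h later, compound in saline was mixed with 5 mg ovalbumin in 0.5 mL 2% Evans Blue and given iv at 1 mL/kg. Blued-spot diameters were read 30 min later. Six rats per group; ED50 is 50% area reduction versus control, with 95% confidence limits.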"}, "[2]": {"system": "Rattus norvegicus", "experiment": "Antiallergic activity by rat passive cutaneous anaphylaxis (PCA) assay when administered per orally.;value ranges between (1.0-4.1.)", "conditions": "po", "outline": "(§2)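 Rats were passively sensitized intradermally with diluted reaginic anti-ovalbumin serum 24 h before challenge. Compound was suspended in 1% acacia and dosed by oral feeding needle at 1 mL/kg. After 20-30 min, rats were challenged with 0.02 mg ovalbumin in 0.5 mL 2% Evans Blue. Blued areas were measured 30 min after challenge. Six rats per dose; ED50 is 50% area reduction from control, with 95% confidence limits.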"}, "[3]": {"system": "Rattus norvegicus", "experiment": "Antiallergic activity by rat passive cutaneous anaphylaxis (PCA) assay when administered per orally;value ranges between (2.0-5.0.)", "conditions": "po", "outline": "as §2"}, "[4]": {"system": "Rattus norvegicus", "experiment": "antiallergic activity by rat passive cutaneous anaphylaxis (PCA) assay when administered iv", "outline": "as §1"}, "[5]": {"system": "Rattus norvegicus", "experiment": "Antiallergic activity by rat passive cutaneous anaphylaxis (PCA) assay when administered perorally.", "conditions": "po", "outline": "as §2"}, "[6]": {"system": "Rattus norvegicus", "experiment": "Antiallergic activity by rat passive cutaneous anaphylaxis (PCA) assay when administered iv.;value ranges between (0.2-1.8.)", "outline": "as §1"}, "[7]": {"system": "Rattus norvegicus", "experiment": "Antiallergic activity by rat passive cutaneous anaphylaxis (PCA) assay when administered perorally; value ranges between (2.9-15.4)", "conditions": "po", "outline": "as §2"}, "[8]": {"system": "Rattus norvegicus", "experiment": "Antiallergic activity by rat passive cutaneous anaphylaxis (PCA) assay when administered per orally;value ranges between (1.5-9.0).", "conditions": "po", "outline": "as §2"}, "[9]": {"system": "Rattus norvegicus", "experiment": "Antiallergic activity by rat passive cutaneous anaphylaxis (PCA) assay when administered iv;value ranges between 0.02-0.07", "outline": "as §1"}, "[10]": {"system": "Rattus norvegicus", "experiment": "Antiallergic activity by rat passive cutaneous anaphylaxis (PCA) assay when administered per orally;value ranges between (0.32-1.04)", "conditions": "po", "outline": "as §2"}}, "data": [{"smiles": "COc1cccc(-c2csc(NC(=O)C(=O)O)n2)c1", "values": [{"measurement": "ED50", "setting": "[1]", "value": 0.16, "unit": "mg/kg"}, {"measurement": "ED50", "setting": "[2]", "value": 2.1, "unit": "mg/kg"}]}, {"smiles": "CCOC(=O)C(=O)Nc1nc(-c2ccc(N3CCCCC3)cc2)cs1", "values": [{"measurement": "ED50", "setting": "[3]", "value": 3.2, "unit": "mg/kg"}]}, {"smiles": "O=C(O)C(=O)Nc1nc(-c2ccccc2)cs1", "values": [{"measurement": "ED50", "setting": "[4]", "value": "> 3", "unit": "mg/kg"}, {"measurement": "ED50", "setting": "[5]", "value": "~1", "unit": "mg/kg"}]}, {"smiles": "NCCO.O=C(O)C(=O)Nc1nc(-c2ccccc2O)cs1", "values": [{"measurement": "ED50", "setting": "[6]", "value": 0.62, "unit": "mg/kg"}, {"measurement": "ED50", "setting": "[7]", "value": 6.7, "unit": "mg/kg"}]}, {"smiles": "CCOC(=O)C(=O)Nc1nc(-c2ccc(O)cc2C)cs1", "values": [{"measurement": "ED50", "setting": "[8]", "value": 3.7, "unit": "mg/kg"}]}, {"smiles": "NCCO.O=C(O)C(=O)Nc1nc(-c2ccc3c(c2)OCCO3)cs1", "values": [{"measurement": "ED50", "setting": "[9]", "value": 0.039, "unit": "mg/kg"}, {"measurement": "ED50", "setting": "[10]", "value": 0.6, "unit": "mg/kg"}]}]}
